Reference: paper PMC9050788 (European Journal of Drug Metabolism and Pharmacokinetics, 2022)
Entries after “also recorded” stand apart in the source; their conditions may differ. Blank lines part the entries; values can stand above or below the molecule they belong to.

What was measured:
[1] = Phase I DDI study of abrocitinib with probenecid; type: in vivo, human
[2] = plasma protein binding; ref data on file; cited from earlier work
[3] = test system: organic anion transporter 3 (OAT3); settings: in vitro transporter profiling; ref data on file; cited from earlier work
Single vs multiple-dose = type: in vivo, human; settings: for Contribution to the total active moiety (unbound, adjusted for relative potencies): at steady state with 200 mg QD dosing; for Mean (SD) plasma concentration: abrocitinib 200 mg once daily
[4] = after a single oral dose of abrocitinib; ref data on file; cited from earlier work
[5] = Phase I DDI study of abrocitinib with rifampin; type: in vivo, human
[6] = population analyses; ref data on file; cited from earlier work
CYP2C9 = settings: data on file; cited from earlier work
[7] = test system: cytochrome P450 (CYP) 2C19; settings: CYP2C19; data on file; cited from earlier work
[8] = cited from earlier work
[9] = Phase I DDI study of abrocitinib with fluconazole; type: in vivo, human
[10] = Phase I DDI study of abrocitinib with fluvoxamine; type: in vivo, human
CYP3A4 = settings: data on file; cited from earlier work
[11] = Safety across the three phase I DDI studies; type: in vivo, human; settings: all three studies, healthy volunteers
How it was run: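 Safety population comprised all subjects receiving at least one dose of study medication. Adverse events were summarised descriptively.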

CYP2B6 = settings: data on file; cited from earlier work
[12] = Probenecid 1000 mg BID (n = 12)
[13] = with probenecid vs abrocitinib alone, active moiety unbound
[14] = Abrocitinib 100 mg single dose (n = 12), rifampin study
[15] = Abrocitinib 200 mg single dose + Rifampin 600 mg QD (n = 12)
[16] = with rifampin vs abrocitinib alone, active moiety unbound
[17] = Abrocitinib 100 mg single dose (n = 12), fluconazole study
[18] = Abrocitinib 100 mg single dose + fluconazole 200 mg QD (n = 12)
[19] = with fluconazole vs abrocitinib alone, active moiety unbound
[20] = Abrocitinib 100 mg single dose (n = 12), fluvoxamine study
[21] = Abrocitinib 100 mg single dose + fluvoxamine 50 mg QD (n = 12)
[22] = with fluvoxamine vs abrocitinib alone, active moiety unbound
[23] = Abrocitinib 100 mg single dose (n = 12), probenecid study
[24] = Abrocitinib 200 mg single dose + Probenecid 1000 mg BID (n = 12)

Subjects with TRAEs [1, 12]: 2 (16.7) n (%)
SMILES: CCCN(CCC)S(=O)(=O)c1ccc(C(=O)O)cc1 [Probenecid, reference compound]
Subjects with TEAEs [1, 12]: 2 (16.7) n (%)

Contribution to the total active moiety (unbound, adjusted for relative potencies) (Single vs multiple-dose): ~ 30%
Increase in AUCinf [1, 13]: 2.2 fold
Increase in Cmax [1, 13]: 1.3 fold
SMILES: CC(O)CS(=O)(=O)N[C@H]1C[C@@H](N(C)c2ncnc3[nH]ccc23)C1 (stereo partly shown) [M2]
Fraction unbound in plasma (fu) [2]: 0.71
Substrate of OAT3 [3]: substrates; also recorded: in part a substrate
Share of circulating species [4]: 12%

Contribution to the total active moiety (unbound, adjusted for relative potencies) (Single vs multiple-dose): ~ 10%
Increase in Cmax [1, 13]: 1.4 fold
SMILES: CN(c1ncnc2[nH]ccc12)[C@H]1C[C@@H](NS(=O)(=O)CCCO)C1 [M1]
Fraction unbound in plasma (fu) [2]: 0.63
Substrate of OAT3 [3]: substrates; also recorded: in part a substrate
Share of circulating species [4]: 11%

Subjects with TRAEs ([5]; Rifampin 600 mg QD (n = 12)): 10 (83.3) n (%)
SMILES: CO[C@H]1/C=C/O[C@@]2(C)Oc3c(C)c(O)c4c(O)c(c(/C=N/N5CCN(C)CC5)c(O)c4c3C2=O)NC(=O)/C(C)=C\C=C\[C@H](C)[C@H](O)[C@@H](C)[C@@H](O)[C@@H](C)[C@H](OC(C)=O)[C@@H]1C [Rifampin, reference compound]
Subjects with TEAEs ([5]; Rifampin 600 mg QD (n = 12)): 10 (83.3) n (%)

Subjects with TRAEs [5, 14]: 2 (16.7) n (%)
Subjects with TRAEs [5, 15]: 4 (33.3) n (%)
Decrease in AUCinf [5, 16]: 87.6%
Decrease in Cmax [5, 16]: 79.1%
Subjects with TRAEs [9, 17]: 2 (16.7) n (%)
Subjects with TRAEs [9, 18]: 6 (50.0) n (%)
Increase in AUCinf [9, 19]: 4.8 fold
Increase in Cmax [9, 19]: 1.9 fold
Subjects with TRAEs [10, 20]: 3 (25.0) n (%)
Subjects with TRAEs [10, 21]: 3 (25.0) n (%)
Increase in AUCinf [10, 22]: 2.8 fold
Increase in Cmax [10, 22]: 1.8 fold
Mean (SD) plasma concentration (Single vs multiple-dose; before dosing on Day 2): 9.16 (7.96) ng/mL
Mean (SD) plasma concentration (Single vs multiple-dose; before dosing on Day 3): 15.01 (21.38) ng/mL
Mean (SD) plasma concentration (Single vs multiple-dose; before dosing on Day 4): 14.95 (15.88) ng/mL
concentration at 24 h (Single vs multiple-dose; human, plasma, oral, 200 mg): 11.3 ng/mL
Time to steady-state plasma concentrations (Single vs multiple-dose; once-daily administration, achieved by Day 3 of dosing): ≤ 48 h
Subjects with TRAEs [1, 23]: 2 (16.7) n (%)
Subjects with TRAEs [1, 24]: 4 (33.3) n (%)
Increase in Cmax [1, 13]: 1.2 fold
SMILES: CCCS(=O)(=O)N[C@H]1C[C@@H](N(C)c2ncnc3[nH]ccc23)C1 [Abrocitinib, N-{cis-3-[Methyl(7H-pyrrolo[2,3-d]pyrimidin-4-yl)amino]cyclobutyl}propane-1-sulfo namide]
Sex-related differences in pharmacokinetics [6]: no sex-related differences
Contribution to abrocitinib metabolism (CYP2C9): 30%
Subjects with TEAEs [5, 14]: 2 (16.7) n (%)
Subjects with TEAEs [5, 15]: 4 (33.3) n (%)
Contribution to abrocitinib metabolism [7]: 53%
Parent drug excreted unchanged in the urine [8]: 1.0–4.4%
Subjects with TEAEs [9, 17]: 2 (16.7) n (%)
Subjects with TEAEs [9, 18]: 7 (58.3) n (%)
Subjects with TEAEs [10, 20]: 3 (25.0) n (%)
Subjects with TEAEs [10, 21]: 6 (50.0) n (%)
Contribution to abrocitinib metabolism (CYP3A4): 11%
Substrate of OAT3 [3]: not a substrate
Serious or severe adverse events [11]: No serious or severe adverse events
Contribution to abrocitinib metabolism (CYP2B6): 6%
Subjects with TEAEs [1, 23]: 6 (50.0) n (%)
Subjects with TEAEs [1, 24]: 5 (41.7) n (%)
Share of circulating species [4]: 26%
